Test results published in paper PMC7058367 (Biochemical pharmacology, 2018).
Like-named read-outs stand apart in the source and are kept apart here.

Columns and labels:
[1] = biological target: GluN1/GluN2A^ΔCTD receptors (Rattus norvegicus, UniProt P35439+Q00959); type: cell-based
In short: (§1)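 Xenopus laevis oocytes were injected with GluN1a:GluN2 RNA at a 1:3 molar ratio (15-30 ng total; 10-20-fold more for CTD-deleted subunits) and kept in ND-96 at 17 °C for 1-5 days. TEVC was run at -60 mV in 116 mM NaCl, 2 mM KCl, 0.3 mM BaCl2, 5 mM HEPES, pH 7.4. […] Full-length controls came from the same batch and day; mean ± s.e.m.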

[2] = biological target: GluN1^ΔCTD/GluN2A receptors (Rattus norvegicus, UniProt P35439+Q00959); type: cell-based; details: for effect of GluN1 CTD-deletion on modulator activity at GluN2A receptors: vs GluN1^WT/GluN2A, GNE-8324 30 µM, PAS 100 µM, DQP-1105 50 µM, TCN-201 10 µM (Fig. 4E, 5G-I)
In short: as §1

GluN1/GluN2A receptors = GluN1/GluN2A receptors (Rattus norvegicus, UniProt P35439+Q00959); type: cell-based
In short: as §1

[3] = biological target: GluN1/GluN2C^ΔCTD receptors (Rattus norvegicus, UniProt P35439+Q00961); experiment: Two-electrode voltage clamp of GluN2C CTD-deleted receptors; type: cell-based
In short: (§2)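 Xenopus laevis oocytes were injected with GluN1a and GluN2 RNA at a 1:3 molar ratio. The CTD was removed by a stop codon at GluN1 838K or GluN2C 855K, and 10-20-fold more RNA than wild type was injected. Oocytes were kept in ND-96 at 17 °C for 1-5 days. TEVC was run at -60 mV in Ba2+ buffer (pH 7.4). […] Full-length receptors were run alternately on the same day and oocyte batch. Values are mean ± s.e.m.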

[4] = biological target: GluN1/GluN2D^ΔCTD receptors (Rattus norvegicus, UniProt P35439+Q62645); type: cell-based
[5] = biological target: GluN1^ΔCTD/GluN2D receptors (Rattus norvegicus, UniProt P35439+Q62645); type: cell-based
In short: as §2

GluN1/GluN2C receptors = GluN1/GluN2C receptors (Rattus norvegicus, UniProt P35439+Q00961); type: cell-based
In short: (§3)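 Oocytes expressed wild-type GluN1a/GluN2 receptors from 15-30 ng RNA (1:3 molar) and were held in ND-96 at 17 °C for 1-5 days. For Ca2+ chelation, 5 mM EGTA (50 nL) was injected 1-2 h before recording, with uninjected and water-injected oocytes as controls. TEVC was run at -60 mV in 116 mM NaCl, 2 mM KCl, 0.3 mM BaCl2, 5 mM HEPES (pH 7.4). […] Values are mean ± s.e.m.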

GluN1/GluN2D receptors = GluN1/GluN2D receptors (Rattus norvegicus, UniProt P35439+Q62645); type: cell-based
In short: as §3

[6] = biological target: GluN1/GluN2B^ΔCTD receptors (Rattus norvegicus, UniProt P35439+Q00960); type: cell-based; details: for % potentiation of agonist-evoked current: 10 µM L-glutamate/10 µM glycine (Fig. 2B, 4B)
GluN1/GluN2B receptors = GluN1/GluN2B receptors (Rattus norvegicus, UniProt P35439+Q00960); type: cell-based
[7] = tested on: GluN1 CTD in neurons expressing GluN1-GFP, GluN2A and GluN1-mCherry; experiment: CTD-FRET; type: cell-based, rat; details: 75 µM compound, absence of agonists, imaged 10 min after application (Fig. 8)
In short: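 Rat primary hippocampal neurons were transfected at DIV 7-10 with ~2 µg total DNA (GluN1-GFP, GluN2A, GluN1-mCherry) by lipofection and imaged at 16-18 DIV in 0.87x HBSS, 5 mM HEPES, 1 mM glucose, 2.5 mM MgCl2, 0.5 mM CaCl2. Baseline and 10 min post-compound two-photon FLIM images were taken, each neuron imaged twice, compounds interleaved. Lifetimes were fit single-exponential and analysed blind; two preparations pooled.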

[8] = biological target: GluN1^ΔCTD/GluN2C receptors (Rattus norvegicus, UniProt P35439+Q00961); type: cell-based; details: 100 µM compound; 10 µM L-glutamate/10 µM glycine (Fig. 2C)
In short: as §1

[9] = biological target: GluN1^ΔCTD/GluN2B receptors (Rattus norvegicus, UniProt P35439+Q00960); type: cell-based; details: 100 µM compound; 10 µM L-glutamate/10 µM glycine (Fig. 2C)
In short: as §1

[10] = 10 µM compound, 10 µM L-glutamate/10 µM glycine (Fig. 5D-F)
[11] = 10 µM compound, 10 µM L-glutamate/10 µM glycine, GluN2A^WT (Fig. 5D-F)
[12] = 10 µM compound, 10 µM L-glutamate/10 µM glycine (Fig. 4D)
[13] = 30 µM compound, 10 µM L-glutamate/10 µM glycine (Fig. 4A, 5B)
[14] = 30 µM compound, vs WT (Fig. 5B)
[15] = 100 µM compound, 10 µM L-glutamate/10 µM glycine (Fig. 2B, 5A)
[16] = 100 µM compound, 10 µM L-glutamate/10 µM glycine (Fig. 2C)
[17] = 10 µM FSK and 1 mM IBMX for 10 minutes, 50 µM UBP684, 100 µM PS (Fig. 7B, C)
[18] = 100 µM compound, control cells for U73122 experiment (Fig. 6J)
[19] = 10 µM compound, 10 µM L-glutamate/10 µM glycine (Fig. 5C)

Chain of GluN1/GluN2D receptors (Q62645 28-1323, other chains not shown): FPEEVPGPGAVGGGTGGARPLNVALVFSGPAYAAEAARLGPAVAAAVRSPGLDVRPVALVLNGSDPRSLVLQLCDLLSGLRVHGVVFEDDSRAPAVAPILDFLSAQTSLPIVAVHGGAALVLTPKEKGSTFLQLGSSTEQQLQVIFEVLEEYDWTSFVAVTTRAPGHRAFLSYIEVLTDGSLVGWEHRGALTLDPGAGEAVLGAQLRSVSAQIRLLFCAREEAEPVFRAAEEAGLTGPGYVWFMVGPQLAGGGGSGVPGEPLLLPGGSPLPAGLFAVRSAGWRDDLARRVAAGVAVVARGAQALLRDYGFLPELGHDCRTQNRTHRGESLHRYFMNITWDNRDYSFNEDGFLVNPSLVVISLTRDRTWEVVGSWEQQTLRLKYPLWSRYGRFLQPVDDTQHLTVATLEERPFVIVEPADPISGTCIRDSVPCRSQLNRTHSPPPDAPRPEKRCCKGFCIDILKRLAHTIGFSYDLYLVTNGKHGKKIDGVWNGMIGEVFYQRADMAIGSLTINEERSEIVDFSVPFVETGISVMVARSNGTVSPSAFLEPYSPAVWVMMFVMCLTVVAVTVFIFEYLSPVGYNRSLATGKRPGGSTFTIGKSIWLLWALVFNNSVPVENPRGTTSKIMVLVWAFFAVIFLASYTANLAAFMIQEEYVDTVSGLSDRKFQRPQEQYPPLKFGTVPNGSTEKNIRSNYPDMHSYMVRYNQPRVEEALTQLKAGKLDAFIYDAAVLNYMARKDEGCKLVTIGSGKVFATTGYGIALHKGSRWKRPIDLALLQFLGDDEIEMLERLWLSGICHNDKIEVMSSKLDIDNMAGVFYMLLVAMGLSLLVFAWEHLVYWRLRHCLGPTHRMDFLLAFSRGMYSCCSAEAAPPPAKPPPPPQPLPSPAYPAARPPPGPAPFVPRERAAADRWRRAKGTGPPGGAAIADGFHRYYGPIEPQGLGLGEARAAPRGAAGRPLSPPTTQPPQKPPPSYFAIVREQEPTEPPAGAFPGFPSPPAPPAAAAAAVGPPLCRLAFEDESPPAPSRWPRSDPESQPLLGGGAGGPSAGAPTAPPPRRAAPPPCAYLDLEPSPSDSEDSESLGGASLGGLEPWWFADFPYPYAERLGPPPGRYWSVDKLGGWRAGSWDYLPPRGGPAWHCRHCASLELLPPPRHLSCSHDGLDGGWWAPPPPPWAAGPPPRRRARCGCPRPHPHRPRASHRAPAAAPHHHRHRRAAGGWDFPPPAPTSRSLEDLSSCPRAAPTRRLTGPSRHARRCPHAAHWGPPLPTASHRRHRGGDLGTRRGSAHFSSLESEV
Chain of GluN1/GluN2C^ΔCTD receptors (Q00961 20-842, stated change not applied, other chains not shown): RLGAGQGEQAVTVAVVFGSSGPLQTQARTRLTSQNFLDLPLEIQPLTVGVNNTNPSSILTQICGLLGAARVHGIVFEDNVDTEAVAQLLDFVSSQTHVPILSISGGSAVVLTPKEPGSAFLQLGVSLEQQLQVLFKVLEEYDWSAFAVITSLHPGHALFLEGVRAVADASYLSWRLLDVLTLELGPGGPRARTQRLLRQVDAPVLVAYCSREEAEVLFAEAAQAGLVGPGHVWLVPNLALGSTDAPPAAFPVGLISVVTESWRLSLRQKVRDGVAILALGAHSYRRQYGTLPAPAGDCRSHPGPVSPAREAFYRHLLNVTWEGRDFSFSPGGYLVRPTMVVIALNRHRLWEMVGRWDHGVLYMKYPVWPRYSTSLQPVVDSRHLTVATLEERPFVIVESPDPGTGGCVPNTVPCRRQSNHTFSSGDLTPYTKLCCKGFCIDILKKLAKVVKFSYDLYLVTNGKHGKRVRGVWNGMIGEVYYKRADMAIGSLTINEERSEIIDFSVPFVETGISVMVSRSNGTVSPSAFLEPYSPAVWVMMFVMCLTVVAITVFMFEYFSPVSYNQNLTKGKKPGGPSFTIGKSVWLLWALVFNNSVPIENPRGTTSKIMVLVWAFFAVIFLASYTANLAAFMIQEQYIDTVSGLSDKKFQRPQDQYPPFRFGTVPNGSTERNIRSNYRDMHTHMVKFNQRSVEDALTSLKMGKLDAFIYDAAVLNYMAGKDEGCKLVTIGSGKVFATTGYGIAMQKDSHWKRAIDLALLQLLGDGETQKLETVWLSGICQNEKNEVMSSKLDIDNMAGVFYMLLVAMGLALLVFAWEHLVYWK
Chain of GluN1/GluN2C receptors (Q00961 20-1237, other chains not shown): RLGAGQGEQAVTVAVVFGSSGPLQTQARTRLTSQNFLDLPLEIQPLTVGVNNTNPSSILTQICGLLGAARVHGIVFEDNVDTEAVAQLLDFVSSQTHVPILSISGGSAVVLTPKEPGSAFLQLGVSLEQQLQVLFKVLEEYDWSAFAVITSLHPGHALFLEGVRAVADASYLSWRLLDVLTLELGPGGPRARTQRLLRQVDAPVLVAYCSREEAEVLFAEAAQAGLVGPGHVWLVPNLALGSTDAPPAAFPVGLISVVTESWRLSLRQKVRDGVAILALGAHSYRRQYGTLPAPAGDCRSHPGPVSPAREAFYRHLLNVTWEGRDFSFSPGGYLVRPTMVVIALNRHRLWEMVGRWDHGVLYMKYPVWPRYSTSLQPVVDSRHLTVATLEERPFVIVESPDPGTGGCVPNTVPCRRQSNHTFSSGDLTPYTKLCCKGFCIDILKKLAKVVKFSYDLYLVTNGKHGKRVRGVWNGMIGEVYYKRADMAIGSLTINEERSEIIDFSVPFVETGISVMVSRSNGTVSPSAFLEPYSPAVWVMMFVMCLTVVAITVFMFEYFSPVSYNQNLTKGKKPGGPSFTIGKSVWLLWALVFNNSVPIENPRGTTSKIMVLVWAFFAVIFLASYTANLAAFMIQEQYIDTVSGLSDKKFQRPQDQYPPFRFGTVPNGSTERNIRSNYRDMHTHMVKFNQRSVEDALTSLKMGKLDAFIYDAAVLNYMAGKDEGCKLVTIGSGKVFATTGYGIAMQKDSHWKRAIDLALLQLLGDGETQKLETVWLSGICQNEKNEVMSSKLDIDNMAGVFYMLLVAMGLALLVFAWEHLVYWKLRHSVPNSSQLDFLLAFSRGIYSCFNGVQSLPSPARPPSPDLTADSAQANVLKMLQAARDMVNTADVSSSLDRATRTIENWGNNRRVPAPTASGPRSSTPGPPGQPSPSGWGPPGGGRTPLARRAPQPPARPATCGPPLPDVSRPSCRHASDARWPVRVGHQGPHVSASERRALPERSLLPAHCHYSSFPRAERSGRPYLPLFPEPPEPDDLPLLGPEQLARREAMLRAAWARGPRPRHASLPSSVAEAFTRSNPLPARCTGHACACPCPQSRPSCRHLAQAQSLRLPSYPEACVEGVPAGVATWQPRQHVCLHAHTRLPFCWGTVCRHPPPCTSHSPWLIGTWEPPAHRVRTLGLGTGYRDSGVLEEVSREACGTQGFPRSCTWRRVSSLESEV
Chain of GluN1/GluN2D^ΔCTD receptors (Q62645 28-869 limits assumed, stated change not applied, other chains not shown): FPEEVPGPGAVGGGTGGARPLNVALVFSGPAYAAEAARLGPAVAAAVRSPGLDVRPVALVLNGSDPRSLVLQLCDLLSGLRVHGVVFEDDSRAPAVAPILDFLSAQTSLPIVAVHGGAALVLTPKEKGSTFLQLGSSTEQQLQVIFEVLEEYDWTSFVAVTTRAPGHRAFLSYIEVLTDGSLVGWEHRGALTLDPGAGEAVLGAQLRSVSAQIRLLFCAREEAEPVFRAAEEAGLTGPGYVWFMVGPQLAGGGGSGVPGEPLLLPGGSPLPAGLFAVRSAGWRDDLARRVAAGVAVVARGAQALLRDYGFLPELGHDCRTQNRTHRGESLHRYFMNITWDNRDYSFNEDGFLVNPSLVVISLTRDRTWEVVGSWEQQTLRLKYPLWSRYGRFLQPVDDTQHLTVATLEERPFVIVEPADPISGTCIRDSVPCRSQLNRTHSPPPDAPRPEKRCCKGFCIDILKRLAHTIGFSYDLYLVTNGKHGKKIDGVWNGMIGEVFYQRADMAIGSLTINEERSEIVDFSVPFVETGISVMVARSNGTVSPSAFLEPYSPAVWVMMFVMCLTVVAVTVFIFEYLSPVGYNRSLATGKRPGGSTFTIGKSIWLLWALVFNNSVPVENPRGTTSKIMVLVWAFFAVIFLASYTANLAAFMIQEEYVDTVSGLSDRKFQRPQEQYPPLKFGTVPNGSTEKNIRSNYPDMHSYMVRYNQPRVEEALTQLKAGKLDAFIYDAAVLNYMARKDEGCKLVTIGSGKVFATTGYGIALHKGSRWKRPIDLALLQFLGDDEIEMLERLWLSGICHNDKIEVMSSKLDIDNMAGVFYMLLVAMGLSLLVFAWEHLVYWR
Chain of GluN1^ΔCTD/GluN2D receptors (Q62645 28-1323, stated change not applied, other chains not shown): as the sequence (Q62645 28-1323, other chains not shown) above
Chain of GluN1^ΔCTD/GluN2C receptors (Q00961 20-1237, stated change not applied, other chains not shown): as the sequence (Q00961 20-1237, other chains not shown) above

## O=C(NNC(=O)c1ccc(CNS(=O)(=O)c2ccc(F)c(Cl)c2)cc1)c1ccccc1 [TCN-201]
[1]; [10]
  % inhibition of agonist-evoked current: 53 ± 5%
[2]
  effect of GluN1 CTD-deletion on modulator activity at GluN2A receptors: did not observe any effect
GluN1/GluN2A receptors; [11]
  % inhibition of agonist-evoked current: 82 ± 2%

## COc1ccc(OCC2c3cc(OC)c(OC)cc3CCN2C(=O)c2cccc(Cl)c2)cc1 (stereo not drawn) [CIQ]
[3]; [12]
  % potentiation of agonist-evoked current: 113 ± 13%
[4]; [12]
  % potentiation of agonist-evoked current: 48 ± 5%
[5]; 10 µM compound, vs wild-type GluN1/GluN2D (Fig. 4F)
  effect of GluN1 CTD-deletion on PAM activity: significantly reduced
GluN1/GluN2C receptors; 10 µM compound, 10 µM L-glutamate/10 µM glycine, GluN2C^WT (Fig. 4D)
  % potentiation of agonist-evoked current: 89 ± 8%
GluN1/GluN2D receptors; 10 µM compound, 10 µM L-glutamate/10 µM glycine, GluN2D^WT (Fig. 4D)
  % potentiation of agonist-evoked current: 72 ± 11%

## O=C(O)c1cc2cc(/C=C/c3ccccc3[N+](=O)[O-])ccc2cc1O [UBP792]
[1]; [13]
  % inhibition of agonist-evoked current: 64 ± 6%
[3]; [14]
  effect of GluN2C CTD-deletion on NAM activity: did not display a significant effect
[4]; 30 µM compound, 10 µM L-glutamate/10 µM glycine (Fig. 5B)
  % inhibition of agonist-evoked current: 68 ± 7%
GluN1/GluN2A receptors; 30 µM compound, 10 µM L-glutamate/10 µM glycine, WT (Fig. 5B)
  % inhibition of agonist-evoked current: 22 ± 8%
[6]; [14]
  effect of GluN2B CTD-deletion on NAM activity: did not display a significant effect
GluN1/GluN2D receptors; 30 µM compound, 10 µM L-glutamate/10 µM glycine, wild-type (Fig. 5B)
  % inhibition of agonist-evoked current: 86 ± 1%

## CC(=O)[C@H]1CC[C@H]2[C@@H]3CC[C@@H]4C[C@H](OS(=O)(=O)O)CC[C@]4(C)[C@H]3CC[C@]12C [PAS, 5β-pregnan-3α-ol-20-onesulphate]
[1]; [15]
  % inhibition of agonist-evoked current: 89 ± 2%
[2]
  effect of GluN1 CTD-deletion on modulator activity at GluN2A receptors: did not observe any effect
[3]; [15]
  % inhibition of agonist-evoked current: 93 ± 1%
[4]; [15]
  % inhibition of agonist-evoked current: 85 ± 5%
GluN1/GluN2B receptors; 100 µM compound, 10 µM L-glutamate/10 µM glycine, GluN2B^WT (Fig. 5A)
  % inhibition of agonist-evoked current: 67 ± 1%
GluN1/GluN2A receptors; 100 µM compound, 10 µM L-glutamate/10 µM glycine, GluN2A^WT (Fig. 5A)
  % inhibition of agonist-evoked current: 61 ± 3%
[6]; 100 µM compound, 10 µM L-glutamate/10 µM glycine (Fig. 5A)
  % inhibition of agonist-evoked current: 76 ± 3%

## 5-Pregnen-3β-ol-20-onesulphate [PS]
[1]; 2 µM PMA for 10 minutes, 50 µM UBP684, 100 µM PS (Fig. 7G, H)
  effect of PKC activation by PMA on PAM activity: significantly increased
[1]; [15]
  % inhibition of agonist-evoked current: 23 ± 4%
[1]; all doses, the lowest being 3 µM, 10 µM L-glutamate/10 µM glycine (Fig. 3)
  modulation in dose-response experiment: NAM activity at all doses
[2]; [16]
  % potentiation of agonist-evoked current: 32 ± 4%
[3]; [15]
  % inhibition of agonist-evoked current: 89 ± 2%
[7]
  change of GluN1-GFP fluorescence lifetime (movement of the GluN1 CTD): did not affect
[8]
  % inhibition of agonist-evoked current: 66 ± 5%
[9]
  % potentiation of agonist-evoked current: 156 ± 25%
[4]; 10 µM L-glutamate/10 µM glycine (Fig. 3)
  IC50: 76.7 ± 19.1%
[4]; [15]
  % inhibition of agonist-evoked current: 49 ± 8%
[5]; [16]
  % inhibition of agonist-evoked current: 45 ± 6%
GluN1/GluN2B receptors; 2 µM PMA for 10 minutes, 50 µM UBP684, 100 µM PS (Fig. 7E, F)
  effect of PKC activation by PMA on PAM activity: unaffected
GluN1/GluN2B receptors; [17]
  effect of PKA activation on % potentiation: unchanged
GluN1/GluN2B receptors; [18]
  % potentiation of agonist-evoked current: 82 ± 10%
GluN1/GluN2B receptors; 5 mM EGTA injected vs controls (Fig. 6F)
  effect of EGTA injection on modulation: no significant effect
GluN1/GluN2C receptors; 5 mM EGTA injected vs controls (Fig. 6C, G)
  effect of EGTA injection on potentiation/modulation: no significant effect
GluN1/GluN2A receptors; [17]
  effect of PKA activation on % potentiation: unchanged
GluN1/GluN2A receptors; [18]
  % potentiation of agonist-evoked current: 45 ± 3%
GluN1/GluN2A receptors; 5 mM EGTA injected vs controls (Fig. 6E)
  effect of EGTA injection on modulation: no significant effect
[6]; 100 µM compound
  % potentiation of agonist-evoked current: 74 ± 10%
GluN1/GluN2D receptors; 10 µM L-glutamate/10 µM glycine, WT GluN1/GluN2D (Fig. 3)
  IC50: 149.8 ± 18.0%
GluN1/GluN2D receptors; 5 mM EGTA injected vs controls (Fig. 6D, H)
  effect of EGTA injection on potentiation/modulation: no significant effect

## Cc1ncc(CNC(=O)c2cnc(CNS(=O)(=O)c3ccc(F)c(F)c3)c(C)n2)s1 [MPX-007]
[1]; [10]
  % inhibition of agonist-evoked current: 36 ± 6%
GluN1/GluN2A receptors; [11]
  % inhibition of agonist-evoked current: 77 ± 9%

## NCCCNCCCCNCCCN [Spermine]
[6]; 100 µM compound
  % potentiation of agonist-evoked current: 57 ± 5%

## CCN(Cc1cc(=O)n2c3c(sc2n1)CCC3)c1ccc(F)cc1 [GNE-8324]
[1]; [13]
  % inhibition of agonist-evoked current: 11 ± 2%
[2]
  effect of GluN1 CTD-deletion on modulator activity at GluN2A receptors: unaffected
GluN1/GluN2A receptors; 30 µM compound, 10 µM L-glutamate/10 µM glycine, GluN2A^WT (Fig. 4A)
  % potentiation of agonist-evoked current: 35 ± 4%

## Cc1ncc(CNC(=O)c2cnc(CNS(=O)(=O)c3ccc(F)c(Cl)c3)cn2)s1 [MPX-004]
[1]; [10]
  % inhibition of agonist-evoked current: 29 ± 13%
GluN1/GluN2A receptors; [11]
  % inhibition of agonist-evoked current: 75 ± 8%

## Cc1ccc2[nH]c(=O)c(C3=NN(C(=O)CCC(=O)O)C(c4ccc(Br)cc4)C3)c(-c3ccccc3)c2c1 (stereo not drawn) [DQP-1105]
[1]; 50 µM compound, 10 µM L-glutamate/10 µM glycine (Fig. 5C)
  % inhibition of agonist-evoked current: 82 ± 4%
[2]
  effect of GluN1 CTD-deletion on modulator activity at GluN2A receptors: did not observe any effect
[3]; [19]
  % inhibition of agonist-evoked current: 79 ± 4%
[4]; [19]
  % inhibition of agonist-evoked current: 97 ± 2%
GluN1/GluN2C receptors; 10 µM compound, 10 µM L-glutamate/10 µM glycine, WT (Fig. 5C)
  % inhibition of agonist-evoked current: 69 ± 2%
GluN1/GluN2A receptors; 50 µM compound, 10 µM L-glutamate/10 µM glycine, WT (Fig. 5C)
  % inhibition of agonist-evoked current: 39 ± 3%
GluN1/GluN2D receptors; 10 µM compound, 10 µM L-glutamate/10 µM glycine, GluN2D^WT (Fig. 5C)
  % inhibition of agonist-evoked current: 87 ± 1%

## COC(=O)c1ccc(C2C(C(C)=O)=C(O)C(=O)N2CCc2c(C)[nH]c3ccccc23)cc1 (stereo not drawn) [PYD-106]
[3]; 30 µM compound, 10 µM L-glutamate/10 µM glycine (Fig. 4C)
  % potentiation of agonist-evoked current: 21 ± 3%
GluN1/GluN2C receptors; 30 µM compound, 10 µM L-glutamate/10 µM glycine, GluN2C^WT (Fig. 4C)
  % potentiation of agonist-evoked current: 64 ± 4%
